# Measured values reported in ChEMBL document CHEMBL4028903 (J Med Chem, 2017).
# The source made the active and inactive calls. No cut-off for these calls is given here.
# Experiments:
# Rattus norvegicus [1] = assay: Dose normalized AUC (0 to 24 hrs) in Sprague-Dawley rat at 0.003 mg/kg, po qd administered via gavage measured on day 11 by LC-MS/MS analysis; assay type: ADME, organism-based; settings: in vivo
# [2] = Drug uptake in Sprague-Dawley rat liver at 0.03 mg/kg, po qd administered via gavage measured 7 hrs post last dose on day 14 by LC-MS/MS analysis; assay type: ADME, organism-based; settings: read-out: Drug uptake
# Procedure, shortened: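 Drug concentration in liver was quantified from tissue homogenates, so these are total levels. Unbound liver concentration was not determined.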
# Rattus norvegicus [3] = assay: Dose normalized AUC (0 to 24 hrs) in Sprague-Dawley rat at 0.03 mg/kg, po qd administered via gavage measured on day 11 by LC-MS/MS analysis; assay type: ADME, organism-based; settings: in vivo
# Canis familiaris = assay: Drug metabolism in dog assessed as taurine conjugated metabolite formation at 0.5 mg/kg, iv or 2 mg/kg, po administered via gavage by LC-MS/MS analysis; assay type: ADME, organism-based, Canis lupus familiaris; settings: in vivo
# Procedure, shortened: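 Plasma samples were taken from the dog PK studies. The IV solution was 20% PEG300, 5% solutol and 75% carbonate buffer pH = 8. The PO suspension was 0.5% methylcellulose, 0.5% Tween80 and 99% water. Samples were screened for taurine- and glycine-conjugated metabolites and for the acylglucuronide.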
# [4] = molecular target: T1, Bile acid receptor (Rattus norvegicus) (UniProt Q62735); assay: Agonist activity at FXR in rat primary hepatocytes assessed as induction of SHP mRNA level after 24 hrs by qPCR analysis; assay type: cell-based
# T1 sequence (whole entry): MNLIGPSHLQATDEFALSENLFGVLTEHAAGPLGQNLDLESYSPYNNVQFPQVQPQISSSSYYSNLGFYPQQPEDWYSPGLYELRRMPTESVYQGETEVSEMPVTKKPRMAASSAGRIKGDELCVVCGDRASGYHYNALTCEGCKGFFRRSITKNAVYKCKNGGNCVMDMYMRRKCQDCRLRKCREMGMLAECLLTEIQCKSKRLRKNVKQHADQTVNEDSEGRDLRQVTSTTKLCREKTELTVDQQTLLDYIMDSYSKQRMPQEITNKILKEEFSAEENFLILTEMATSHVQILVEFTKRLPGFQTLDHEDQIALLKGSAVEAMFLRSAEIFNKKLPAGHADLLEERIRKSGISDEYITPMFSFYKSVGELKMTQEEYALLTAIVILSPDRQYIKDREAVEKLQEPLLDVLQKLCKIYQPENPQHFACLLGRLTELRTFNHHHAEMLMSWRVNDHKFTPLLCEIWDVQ
# Rattus norvegicus [5] = assay: Dose normalized AUC (0 to 24 hrs) in Sprague-Dawley rat at 0.003 mg/kg, po qd administered via gavage measured on day 1 by LC-MS/MS analysis; assay type: ADME, organism-based; settings: in vivo
# Rattus norvegicus [6] = assay: In vivo agonist activity at FXR in po dosed Sprague-Dawley rat assessed as induction of SHP mRNA level in ileum administered once daily for 14 days measured 7 hrs post last dose on day 14 by qPCR analysis; assay type: functional
# [7] = Protein binding in dog plasma at 0.5 mg/kg, iv or 2 mg/kg, po administered via gavage by LC-MS/MS analysis; assay type: ADME, organism-based, Canis lupus familiaris; settings: read-out: PPB
# Rattus norvegicus [8] = assay: In vivo agonist activity at FXR in Sprague-Dawley rat assessed as induction of FGF15 mRNA level in ileum at 0.01 mg/kg, po qd for 14 days measured 7 hrs post last dose on day 14 by qPCR analysis; assay type: functional, organism-based
smiles,measurement,setting,value
O=C(O)c1cc(F)c2nc(N3C4CCC3CC(OCc3c(-c5ccccc5OC(F)(F)F)noc3C3CC3)C4)sc2c1 (centres undefined),AUC/dose,Rattus norvegicus [1],756 nM·h
same,concentration at 7 h,[2],9.74 nM
same,AUC/dose,Rattus norvegicus [3],658 nM·h
same,Drug metabolism,Canis familiaris,Metabolite_Notdetected
same,Activity,[4],Dose-dependent effect
same,AUC/dose,Rattus norvegicus [5],668 nM·h
same,ED50,Rattus norvegicus [6],0.01 mg/kg
same,fraction unbound,[7],0.001
same,Activity,Rattus norvegicus [8],Active
